Laboratory results from ChEMBL document CHEMBL1149380, “Synthesis of thieno[2,3-b]pyridinones acting as cytoprotectants and as inhibitors of [3H]glycine binding to the N-methyl-D-aspartate (NMDA) receptor” (J Med Chem, 2006).
pIC50, pKi: −log10 of the molar value.

What was measured:
Glutamate NMDA receptor = assay: Inhibition of [3H]glycine binding to NMDA receptor in rat brain membranes; assay type: cell membranes
Procedure, shortened: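 [3H]glycine displaced from rat hippocampal membranes in presence of 10 µM glutamic acid; 4-5 inhibitor concentrations giving 20-90% inhibition of specific binding; Ki derived; number of experiments given per value.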

L cells = assay: Cytotoxicity against mouse fibroblast L(tk-) cells transfected with human NMDA using LDH assay; assay type: functional, cell-based; settings: L929
Procedure, shortened: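 Mouse L(tk-) fibroblast clone L12-G10 co-transfected with dexamethasone-inducible human NR1a/NR2A; seeded 15 × 10^3 cells/well, grown overnight, then receptor expression induced with 4 µM dexamethasone in Mg2+-free medium with 5% FCS (supplies glutamate and glycine) and 50 mM KCl. Compounds added at increasing, trypan-blue-verified nontoxic concentrations for 24 h. Cell death read as LDH release (INT formazan, 490 nm) relative to total LDH; four-parameter logistic fit for IC50.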

Rattus norvegicus [1] = assay: Effect on brain tissue level after 6 min at 10mg/kg, iv; assay type: ADME, organism-based, Wistar; settings: in vivo, 0.1 h
Procedure, shortened: (§1)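 Male Wistar rats given 10 mg/kg intravenously; plasma and brain tissue levels measured 6 min (n = 3) and 1 h (n = 3) after dosing; brain expressed as µmol/kg.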

Rattus norvegicus [2] = assay: Effect on brain tissue level after 1h at 10 mg/kg, iv; assay type: ADME, organism-based, Wistar; parameters: dose 10 mg/kg, route intravenous; settings: in vivo; procedure, shortened: as §1
Mus musculus [3] = assay: Protection of mice against maximal e-shock after 30 min at 43 mg/kg; assay type: functional
Procedure, shortened: (§2)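 Male Swiss mice, 10 per dose, dosed intraperitoneally (vehicle 8 parts DMSO, 10 parts H2O); doses spanned 0.3-100 mg/kg depending on compound. Maximal electroshock applied 30 or 60 min later; tonic hind limb extension scored as unprotected. Dose-response fitted to a hyperbolic function giving ID50.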

D(2) dopamine receptor = D(2) dopamine receptor (Rattus norvegicus, UniProt P61169); assay: Displacement of [3H]raclopride from dopamine receptor D2 in rat striatal membrane; assay type: cell membranes, Striatum
Mus musculus [4] = assay: Protection of mice against maximal e-shock at 30 mg/kg; assay type: functional; procedure, shortened: as §2
Rattus norvegicus [5] = assay: Effect on brain tissue level after 6 min at 5 mg/kg, iv; assay type: ADME, organism-based, Wistar; parameters: dose 5 mg/kg, route intravenous; settings: in vivo, 0.1 h
Procedure, shortened: (§3)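 Male Wistar rats given 5 mg/kg intravenously; plasma and brain tissue levels measured at 6 min and 1 h, n = 3 per time; brain expressed as µmol/kg.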

Rattus norvegicus [6] = assay: Effect on brain tissue level after 1h at 5 mg/kg, iv; assay type: ADME, organism-based, Wistar; parameters: dose 5 mg/kg, route intravenous; settings: in vivo; procedure, shortened: as §3
Mus musculus [7] = assay: Protection of mice against maximal e-shock at 0.7 mg/kg; assay type: functional; procedure, shortened: as §2
Mus musculus [8] = assay: Protection of mice against maximal e-shock after 60 min at 13.5 mg/kg; assay type: functional; procedure, shortened: as §2
Mus musculus [9] = assay: Protection of mice against maximal e-shock after 30 min at 15.5 mg/kg; assay type: functional; procedure, shortened: as §2

Chain of D(2) dopamine receptor (P61169 whole entry): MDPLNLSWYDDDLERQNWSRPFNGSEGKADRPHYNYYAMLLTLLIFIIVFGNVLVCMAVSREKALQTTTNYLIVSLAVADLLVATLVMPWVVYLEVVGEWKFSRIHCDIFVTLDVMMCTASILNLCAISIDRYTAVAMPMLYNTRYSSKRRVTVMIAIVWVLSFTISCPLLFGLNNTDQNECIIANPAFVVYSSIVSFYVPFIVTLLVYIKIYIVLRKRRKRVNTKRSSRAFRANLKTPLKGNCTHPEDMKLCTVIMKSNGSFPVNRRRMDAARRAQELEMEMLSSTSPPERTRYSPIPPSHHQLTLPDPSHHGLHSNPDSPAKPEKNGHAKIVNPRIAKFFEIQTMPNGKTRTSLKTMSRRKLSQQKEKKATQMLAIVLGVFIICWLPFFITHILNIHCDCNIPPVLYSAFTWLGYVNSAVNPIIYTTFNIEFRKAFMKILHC

SMILES	pKi (Glutamate NMDA receptor)	pIC50 (L cells)	other results
CC(C)c1csc2nc(O)c(-c3ccccc3)c(O)c12	5.82	–	–
CCc1csc2nc(O)c(-c3cccc(Oc4ccccc4)c3)c(O)c12	6.75	< 4.30	–
Oc1nc2sc(Cl)c(C3CC3)c2c(O)c1-c1ccccc1	7.24	–	–
CCCc1c(Cl)sc2nc(O)c(-c3cccc(Oc4ccccc4)c3)c(O)c12	8.39	4.80	–
Oc1nc2sc(Br)cc2c(O)c1-c1ccccc1	5.75	–	–
Oc1nc2sc(Cl)c(C3CC3)c2c(O)c1-c1cccc(Oc2ccccc2)c1	8.02	–	–
CC(C)c1c(Cl)sc2nc(S)c(-c3cccc(Oc4ccccc4)c3)c(O)c12	6.86	–	–
Oc1nc2sc3c(c2c(O)c1-c1ccccc1)CCCC3	5.37	–	–
COCc1csc2nc(O)c(-c3cccc(Oc4ccccc4)c3)c(O)c12	7.44	4.25	–
Oc1nc2cscc2c(O)c1-c1ccccc1	4.59	–	–
Oc1nc2sc3c(c2c(O)c1-c1cccc(Oc2ccccc2)c1)CCCC3	6.41	< 4.52	–
CC(C)c1c(Cl)sc2nc(O)c(-c3ccccc3)c(O)c12	8.18	–	–
CC(C)c1c(Cl)sc2nc(O)c(-c3cccc(Oc4ccccc4)c3)c(O)c12	8.84	5.28	brain level (Rattus norvegicus [1]): 3.5 µmol/kg; brain level (Rattus norvegicus [2]): 0.28 µmol/kg; Activity (Mus musculus [3]): 50%
OCc1c(Cl)sc2nc(O)c(-c3cccc(Oc4ccccc4)c3)c(O)c12	7.16	–	–
Cc1cc2c(O)c(-c3ccccc3)c(O)nc2s1	5.02	–	–
CCC(C)c1c(Cl)sc2nc(O)c(-c3cccc(Oc4ccccc4)c3)c(O)c12 (centres undefined)	8.70	5.10	–
NCCc1c(Cl)sc2[nH]c(=O)c(-c3cccc(Oc4ccccc4)c3)c(O)c12	4.78	–	pIC50 (D(2) dopamine receptor): < 4.52
CC(C)(C)c1c(Cl)sc2nc(O)c(-c3cccc(Oc4ccccc4)c3)c(O)c12	8.48	4.81	–
Oc1nc2sc(Cl)c(C3CCCCC3)c2c(O)c1-c1cccc(Oc2ccccc2)c1	< 4.52	< 4.30	–
CCc1csc2nc(O)c(-c3ccccc3)c(O)c12	6.28	–	–
CCc1c(Cl)sc2nc(O)c(-c3ccccc3)c(O)c12	8.05	–	–
CCc1c(Br)sc2nc(O)c(-c3ccccc3)c(O)c12	7.98	–	–
CC(C)c1c(Cl)sc2nc(S)c(-c3ccccc3)c(O)c12	6.05	–	–
Cc1csc2nc(O)c(-c3ccccc3)c(O)c12	5.08	–	–
Oc1nc2scc(C3CC3)c2c(O)c1-c1ccccc1	5.32	–	–
Oc1nc2ccsc2c(O)c1-c1ccccc1	4.01	–	–

SMILES	pKi (Glutamate NMDA receptor)	pIC50 (L cells)	other results
CCC(C)c1csc2nc(O)c(-c3cccc(Oc4ccccc4)c3)c(O)c12 (centres undefined)	7.02	< 4.30	–
Oc1nc2sc3c(c2c(O)c1-c1cccc(Oc2ccccc2)c1)CCCS3	7.43	< 3.60	–
Oc1nc2sc(Cl)cc2c(O)c1-c1cccc(Oc2ccccc2)c1	7.78	4.81	Activity (Mus musculus [4]): 10%
O=c1[nH]c2cc(Cl)ccc2c(O)c1-c1ccccc1	6.82	–	–
O=c1[nH]c2cc(Cl)ccc2c(O)c1-c1cccc(Oc2ccccc2)c1	8.85	–	brain level (Rattus norvegicus [5]): 5.5 µmol/kg; brain level (Rattus norvegicus [6]): 1.4 µmol/kg; Activity (Mus musculus [7]): 50%
O=c1[nH]c2ccccc2c(O)c1-c1ccccc1	4.91	–	–
CCc1cc2c(O)c(-c3ccccc3)c(O)nc2s1	5.51	–	–
COCc1c(Cl)sc2nc(O)c(-c3cccc(Oc4ccccc4)c3)c(O)c12	8.80	4.80	Activity (Mus musculus [4]): 30%
Cc1sc2nc(O)c(-c3ccccc3)c(O)c2c1C	5.90	–	–
Oc1nc2sc3c(c2c(O)c1-c1cccs1)CCCC3	4.64	–	–
Cc1c(Br)sc2nc(O)c(-c3ccccc3)c(O)c12	6.41	–	–
CC1=C(CN)SC2NC(=O)C(c3cccc(Oc4ccccc4)c3)=C(O)C12 (centres undefined)	5.70	–	–
Cc1c(Cl)sc2nc(O)c(-c3cccc(Oc4ccccc4)c3)c(O)c12	7.64	< 3.70	–
NCCc1c(Cl)sc2nc(O)c(-c3ccccc3)c(O)c12	5.34	–	pIC50 (D(2) dopamine receptor): < 5.00
Cc1cc2c(O)c(-c3cccs3)c(O)nc2s1	4.64	–	–
Cc1csc2nc(O)c(-c3cccs3)c(O)c12	4.47	–	–
CCC(C)c1csc2nc(O)c(-c3ccccc3)c(O)c12 (centres undefined)	6.03	–	–
Oc1nc2sc3c(c2c(O)c1-c1cccc(Oc2ccccc2)c1)CCC3	6.93	–	–
CCCCCCc1c(Cl)sc2nc(O)c(-c3cccc(Oc4ccccc4)c3)c(O)c12	7.10	< 4.30	–
Cc1csc2nc(O)c(-c3cccc(Oc4ccccc4)c3)c(O)c12	6.48	< 3.60	–
CCC(C)c1c(Cl)sc2nc(O)c(-c3ccccc3)c(O)c12 (centres undefined)	8.24	–	–
CCc1c(Cl)sc2nc(O)c(-c3cccc(Oc4ccccc4)c3)c(O)c12	8.95	–	Activity (Mus musculus [8]): 50%; Activity (Mus musculus [9]): 50%
Cc1c(Cl)sc2nc(O)c(-c3ccccc3)c(O)c12	6.57	–	–
Oc1nc2sccc2c(O)c1-c1cccc(Oc2ccccc2)c1	6.43	4.05	–
Oc1nc2sccc2c(O)c1-c1ccccc1	4.79	–	–
